Source: PubChem BioAssay
The other results are listed elsewhere or left out. Values without a mark were called inactive. Calls of active or inactive are those of the source.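 The calls were made as follows, unless noted: active = mean inhibition across replicates above the hit cutoff set in the primary screen (cut at about 30% in these data); inactive = the rest.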

These compounds were tested on T-cell receptor (TCR)-CD3 interaction, human (assay: TCR-CD3 interaction inhibitors, retest, confirmation, biochemical, fluorescence, TAMRA-labeled TCR probe (AID 652036; in the data active = inhibition above about 19%)). Details: TAMRA-labeled TCR probe fluorescence binding assay; at 9.4 µM; active compounds read high.

Row | SMILES | inhibition
1 | CNC(=S)NNC(=O)c1oc2nc(-c3ccccc3)cc(-c3ccco3)c2c1N | 30.5% (active)
2 | O=c1[nH]n(-c2ccc([N+](=O)[O-])cc2)c(=O)c2ccccc12 | 46% (active)
3 | Cc1nn(C)cc1N1C(=O)c2cccc3c(N)ccc(c23)C1=O | 33.9% (active)

What follows are compounds tested against (Lyso)-N-acylphosphatidylethanolamine lipase (Mus musculus) (UniProt Q8VD66) (assay: ABHD4 inhibitors, retest, confirmation, biochemical, fluorescence polarization, mouse (AID 720658;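 also: 0% = wild-type ABHD4 with DMSO and 100% = catalytically dead S159A mutant with DMSO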)). Details: purified mABHD4, FP-Rh probe fluorescence polarization; at 8.92 µM; active compounds read high.
Chain of (Lyso)-N-acylphosphatidylethanolamine lipase (Mus musculus) (Q8VD66 whole entry, looked up): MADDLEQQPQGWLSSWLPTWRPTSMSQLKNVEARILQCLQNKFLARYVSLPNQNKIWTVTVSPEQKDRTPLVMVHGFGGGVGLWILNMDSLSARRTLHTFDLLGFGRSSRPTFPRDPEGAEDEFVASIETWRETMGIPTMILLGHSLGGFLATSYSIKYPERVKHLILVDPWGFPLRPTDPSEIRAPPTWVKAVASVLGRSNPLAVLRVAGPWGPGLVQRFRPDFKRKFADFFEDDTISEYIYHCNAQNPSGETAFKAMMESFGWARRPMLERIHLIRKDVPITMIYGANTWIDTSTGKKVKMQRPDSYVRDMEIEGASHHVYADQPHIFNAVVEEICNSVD
Procedure, shortened: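 Material: Wild-type mouse ABHD4 | Compound: Single nominal compound dose 8.92 µM, 0.89% DMSO final | Measured by: Fluorescence polarization, excitation 525 nm, emission 598 nm | Incubation: 45 min compound pretreatment plus 60 min FP-Rh labeling, 25 °C | Measure: Percent inhibition scaled between wild-type DMSO and S159A mutant wells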

Row | SMILES | inhibition
4 | COc1cccc2c(C)c(C(=O)O)[nH]c12 | 34.5% (active)
5 | CNC(=S)NNC(=O)c1oc2nc(-c3ccccc3)cc(-c3ccco3)c2c1N | 17.5%
6 | CN1C(=O)c2cccc3c(N)ccc(c23)C1=O | 31.5% (active)
7 | CCC(C)Cn1c(O)cc2nn(-c3nc4ccccc4s3)c(=O)c-2c1C (stereo not drawn) | 54.4% (active)
8 | CCc1ccccc1NC(=S)Nc1cc(OC)c(NC(=O)C(C)C)cc1OC | -9.17%
9 | O=c1[nH]n(-c2ccc([N+](=O)[O-])cc2)c(=O)c2ccccc12 | 43.2% (active)
10 | CCOc1[nH]n(-c2ccc(Cl)cc2)c(=O)c1C=Nc1ccc(O)cc1 | -0.05%
11 | Cc1nn(C)cc1N1C(=O)c2cccc3c(N)ccc(c23)C1=O | 40.4% (active)
12 | CC(C)c1ccc(NC(=S)NNc2ccc(Cl)c(C(=O)O)c2)cc1 | 19.4%
13 | Cc1cc(/C=N/Nc2ccc([N+](=O)[O-])cn2)c(C)n1-c1cccc(C(=O)O)c1 | 74.5% (active)
